# Source: PubChem (Broad Institute)
# FGF22 binding: binders of human FGF22 protein, primary screen, FGF22 synaptogenesis inhibitor project, biophysical, thermal shift, single point; recombinant FGF22 thermal shift, SYPRO orange fluorescence; percent of sucrose octasulfate shift, DMSO zero; activity (Tm shift, normalised), % at 9.99 µM; hit rate 1.5% among 340,000; AID 651658, 2012;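 active means mean Tm shift, scaled 0 neutral to 100 positive control, at about 1.3% or above, every replicate too, limit read from the data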
# Target sequence (Q9HCT0 whole entry, looked up): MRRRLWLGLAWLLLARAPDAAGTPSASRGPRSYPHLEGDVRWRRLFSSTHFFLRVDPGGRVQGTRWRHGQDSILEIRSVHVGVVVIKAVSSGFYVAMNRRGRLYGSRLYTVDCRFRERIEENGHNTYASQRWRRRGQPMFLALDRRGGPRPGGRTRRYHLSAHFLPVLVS
# EWS-Fli inh: EWS/Fli-driven NR0B1 reporter inhibitors, primary screen, A673 cells, NR0B1 luciferase, luminescence, MLPCN library | viability-normalised | inhibition, % at 12.6 µM | hit rate 0.67% among 350,000 | AID 651661, 2012;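 active means mean inhibition of at least 50% after viability correction, with every replicate also passing that limit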;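 further: firefly luciferase signal divided by Alamar Blue viability fluorescence both relative to DMSO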
# HIV Env fusion: inhibitors of HIV-1 Env-driven cell-cell fusion, primary screen, HeLa-JRFL effector, CEM21 target cells, luciferase. hit rate 1.1% among 360,000. inhibition, % at 12.3 µM;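 active means mean replicate inhibition score of at least 50 and every replicate individually at or above 50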;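 further: 0% = plate neutral controls and 100% = maraviroc near 300 nM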
# FN deposit inh: inhibitors of fibronectin matrix deposition, primary screen, AH1F cells, Alexa488-fibronectin fluorescence, plate reader; AH1F fibroblasts, overnight; inhibition, % at 12.6 µM; hit rate 0.086% among 350,000;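 active means mean inhibition across replicates of 30% or more, regardless of how many single replicates reach that level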;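 further: positive control wells lacked labelled fibronectin entirely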
#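 Test system: AH1F fibroblast monolayer depositing Alexa488-labelled fibronectin into matrix. Input: 10000 cells per well. Technique: fluorescence, ex 485 nm, em 525 nm. Buffer or medium: DMEM plus 2% serum, read in PBS. Timing: 1 h cell adhesion before compound, then overnight fibronectin incubation. Compound: single dose, pinned. Read-out basis: inhibition from reduced deposited-fibronectin fluorescence.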
# PGC1a acetyl inh: inhibitors of PGC1a acetylation signal, primary screen, cell-based, U2OS, AlphaScreen, inhibitor mode; AlphaScreen anti-acetyl-lysine; with virally co-expressed GCN5 acetyltransferase; inhibition, % at 15.6 µM; hit rate 0.17% among 350,000; AID 651687, 2012;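 active means every replicate shows inhibition of at least 40%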;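 further: 0% = neutral control wells and 100% = positive control wells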
# PAX8 reporter: inhibitors of PAX8-driven TPO luciferase reporter, primary screen, RMG-I cells, single concentration; hit rate 1.2% among 360,000; inhibition, % at 12.6 µM; SteadyGlo, 24 h;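 active means mean replicate inhibition at least 60% with every replicate also reaching 60%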;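 further: luciferase light reporting Pax8 driven TPO promoter activity; plate controls were median of neutral control wells for no effect and mitoxantrone controls for full effect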
# The depositor's hits bear a star; ? = inconclusive; nt = no result shown; [ ] = another dose, or the depositor's remark. Sampled rows, rich in hits. Any-hit rate of the full collection: about 3.1%.
SMILES,FGF22 binding,EWS-Fli inh,HIV Env fusion,FN deposit inh,PGC1a acetyl inh,PAX8 reporter
N#C/C(=C(/O)COC(=O)c1cccnc1Cl)c1nc2ccccc2[nH]1,44*,6,-7,-7,4,14
CCc1n[nH]c(=S)n1/N=C/c1c(O)ccc2ccccc12,0,-28,56*,-3,5,16
Oc1[nH]c2ccc(Br)cc2c1N=NC(=S)Nc1ccc(F)cc1,1,44,33,-8,-1,70*
CC(C)CN1CCN(Cc2ccc3ncccc3c2)CC1CCO (stereo unspecified),44*,4,4,-12,-6,-5
CC1(Cc2ccccc2C#N)C(=O)Nc2cc(-c3ccccc3Cl)ccc21 (stereo unspecified),0,0,57*,10,nt,6
CC(C)C#Cc1cnc2c(c1)C(=O)N([C@@H](C)CO)C[C@H](C)[C@@H](CN(C)C(=O)CN1CCOCC1)O2,0,-5,-17[16.7 µM],-4,0,nt
O=C(/C=C/c1cccc(Cl)c1)c1ccc([N+](=O)[O-])o1,0,77*,?,59*,nt,103*
COc1ccc(S(=O)(=O)N2c3ccc(F)cc3CCC2C)cc1 (stereo unspecified),0,41,-45,8,-120,78*
COc1ccccc1CN(Cc1nc2ccccc2c(=O)[nH]1)S(=O)(=O)c1ccc2ccccc2c1,nt,nt,98*,-5,nt,nt
Cc1cccc(Oc2ccc(N)cc2)c1,nt,nt,-4,7,nt,nt
C=CCN(CC=C)C(=S)NC(=O)Cc1cccc2ccccc12,43*,23,-7,-9,-7,12
Cc1ccc(S(=O)(=O)Nc2ccc3c(c2)C(=O)N([C@H](C)CO)C[C@H](C)[C@H](CN(C)C(=O)Nc2cccc4ccccc24)OCCCC[C@@H](C)O3)cc1,0,34,-123,-5,1,44
Cc1ccc(S(=O)(=O)N2CCOC2CNC(=O)C(=O)NCCc2c[nH]c3ccccc23)cc1 (stereo unspecified),44*,36,7,8,nt,18
COc1ccc(/C=C/C(=O)OCC(=O)Nc2ccc(C)cc2)cc1S(=O)(=O)N1CCOCC1,0,-4,nt,3,nt,76*
CCC(C)/C(C)=N/NC(=O)c1cn(-c2ccccc2)nc1-c1ccccc1 (stereo unspecified),nt,nt,-18,-5,nt,-7
O=C1C=C(c2c(O)ccc3ccccc23)c2ccccc2C1=O,0,57*,13,16,54*,83*
O=C(c1cccs1)C1CCCN(Cc2nc(Cc3ccccc3F)no2)C1 (stereo unspecified),43*,7,5,-1,-2,22
COc1ccc(S(=O)(=O)N(C)C[C@@H]2OCCCC[C@H](C)Oc3ccc(NS(=O)(=O)c4ccc(F)cc4)cc3C(=O)N([C@@H](C)CO)C[C@H]2C)cc1,0,-9,-44[16.7 µM],-1,2,-14
CCOC(=O)c1ccc(N2CCCCC2)c(NS(=O)(=O)c2cccc(C(F)(F)F)c2)c1,0,7,64*,1,-18,-11
CN(C)c1ccc(/C=C2\SC(N3CCCCC3)=NC2=O)cc1,0,51*,-35,0,-2,-18
Cc1nn(C)cc1NC(=O)C[C@H]1CC[C@@H]2[C@H](COc3ccc(NC(=O)C4CCC4)cc3C(=O)N2C)O1,0,1,-4[16.7 µM],-10,9,9
COc1ccccc1NC(=O)N1CCN(c2ccnc3cc(Cl)ccc23)CC1,nt,-14,26,-1,nt,0
